Experimental data reported in article PMC12435242 (Proceedings of the National Academy of Sciences of the …, 2025).

Experiments:
[1] = test system: all SV2 members (SV2s); settings: cited from earlier work
[2] = test system: SV2A compared to SV2B and SV2C; settings: cited from earlier work
[3] = target: SV2A-W300A (Homo sapiens, UniProt Q7L0J3, W300A); test: 3H-LEV binding with or without UCB1244283, primary site mutant
[4] = target: SV2A-D670A (Homo sapiens, UniProt Q7L0J3, D670A); test: as above
Chain of SV2A-D670A (Q7L0J3 65-742 D670A limits assumed): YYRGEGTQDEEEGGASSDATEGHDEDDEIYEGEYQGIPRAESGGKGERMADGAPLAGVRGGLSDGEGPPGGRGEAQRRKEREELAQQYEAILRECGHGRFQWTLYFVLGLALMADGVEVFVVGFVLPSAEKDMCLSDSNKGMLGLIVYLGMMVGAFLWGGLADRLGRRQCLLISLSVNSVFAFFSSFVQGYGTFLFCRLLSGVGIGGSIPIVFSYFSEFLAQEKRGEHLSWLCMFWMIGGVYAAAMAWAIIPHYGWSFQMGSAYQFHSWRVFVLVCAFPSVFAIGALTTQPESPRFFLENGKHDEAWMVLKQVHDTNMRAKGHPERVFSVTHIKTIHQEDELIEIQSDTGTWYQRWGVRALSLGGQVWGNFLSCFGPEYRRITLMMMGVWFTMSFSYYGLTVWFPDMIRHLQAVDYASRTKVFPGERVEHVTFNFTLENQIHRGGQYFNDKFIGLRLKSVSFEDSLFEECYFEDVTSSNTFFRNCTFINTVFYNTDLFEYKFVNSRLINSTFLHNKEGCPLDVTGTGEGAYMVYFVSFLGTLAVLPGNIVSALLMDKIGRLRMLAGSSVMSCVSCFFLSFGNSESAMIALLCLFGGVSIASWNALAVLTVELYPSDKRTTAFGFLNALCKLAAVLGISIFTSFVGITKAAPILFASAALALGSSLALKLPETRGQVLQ

[5] = target: SV2A G659N mutant (Homo sapiens, UniProt Q7L0J3, G659N); test: 3H-LEV filter binding, concentration-response of UCB1244283; settings: 3H-LEV 3.3 µM
Chain of SV2A G659N mutant (Q7L0J3 65-742 G659N limits assumed): as the sequence (Q7L0J3 65-742 D670A limits assumed) above, with G595N, A606D counted along it
In short: (§1)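 Membranes came from tsA201 cells transfected with PEI and harvested at 48–60 h. Cells expressed human SV2A mutants lacking residues 1–64, tagged C-terminally with mVenus/TwinStrep/His10. Equal protein per FSEC was used. Incubation was 45 min on ice with 3H-LEV 3.3 µM plus test compound, 1 nM–30 µM final. Nonspecific binding was set with 1 mM unlabeled PSL. Filtration used 1% PEI-soaked glass-fibre filters, with an ice-cold TBS150 wash, then scintillation counting. Assays were run in triplicate and fitted to a three-parameter log(agonist)–response curve.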

[6] = test system: sound-sensitive mice; settings: cited from earlier work
[7] = target: SV2A-G659C (Homo sapiens, UniProt Q7L0J3, G659C); test: 3H-LEV filter binding, concentration-response of UCB1244283
Chain of SV2A-G659C (Q7L0J3 65-742 G659C limits assumed): as the sequence (Q7L0J3 65-742 D670A limits assumed) above, with G595C, A606D counted along it

[8] = test system: SV2A in human brain membranes; settings: cited from earlier work
[9] = test system: PSL-bound SV2A complex; settings: cited from earlier work
[10] = target: SV2A L655Q mutant (Homo sapiens, UniProt Q7L0J3, L655Q); test: 3H-LEV filter binding, concentration-response of UCB1244283; settings: 3H-LEV 3.3 µM
Chain of SV2A L655Q mutant (Q7L0J3 65-742 L655Q limits assumed): as the sequence (Q7L0J3 65-742 D670A limits assumed) above, with L591Q, A606D counted along it
In short: as §1

[11] = target: SV2A A308S mutant (Homo sapiens, UniProt Q7L0J3, A308S); test: as above; settings: 3H-LEV 3.3 µM
Chain of SV2A A308S mutant (Q7L0J3 65-742 A308S limits assumed): as the sequence (Q7L0J3 65-742 D670A limits assumed) above, with A244S, A606D counted along it
In short: as §1

[12] = target: wild-type SV2A (SV2AΔ64-mVenus) (Homo sapiens, UniProt Q7L0J3); test: 3H-LEV filter binding, concentration-response of UCB1244283
Chain of wild-type SV2A (SV2AΔ64-mVenus) (Q7L0J3 65-742 limits assumed, stated change not applied): as the sequence (Q7L0J3 65-742 D670A limits assumed) above, with A606D counted along it
In short: (§2)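 Human SV2AΔ64 (C-terminal mVenus/TwinStrep/His10), wild-type or point mutant, PEI-transfected into suspension tsA201 cells. Membranes harvested 48–60 h later and loaded at equal SV2A by FSEC. Incubated 45 min on ice with 3.3 µM 3H-LEV and test compound 1 nM–30 µM; nonspecific binding defined with 1 mM PSL. PEI-soaked glass-fibre filtration, scintillation counting. EC50 by three-parameter log(agonist) fit; triplicate; mean ± SEM.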

[13] = test system: SV2A; settings: cited from earlier work
[14] = target: SV2A T465A mutant (Homo sapiens, UniProt Q7L0J3, T465A); test: 3H-LEV filter binding, concentration-response of UCB1244283; settings: 3H-LEV 3.3 µM
Chain of SV2A T465A mutant (Q7L0J3 65-742 T465A limits assumed): as the sequence (Q7L0J3 65-742 D670A limits assumed) above, with T401A, A606D counted along it
In short: as §1

[15] = target: SV2A-F188A (Homo sapiens, UniProt Q7L0J3, F188A); test: 3H-LEV filter binding, concentration-response of UCB1244283
Chain of SV2A-F188A (Q7L0J3 65-742 F188A limits assumed): as the sequence (Q7L0J3 65-742 D670A limits assumed) above, with F124A, A606D counted along it
In short: as §2

[16] = target: SV2A-F184A (Homo sapiens, UniProt Q7L0J3, F184A); test: as above
Chain of SV2A-F184A (Q7L0J3 65-742 F184A limits assumed): as the sequence (Q7L0J3 65-742 D670A limits assumed) above, with F120A, A606D counted along it
In short: as §2

[17] = target: SV2A (Homo sapiens, UniProt Q7L0J3); test: 3H-UCB-J binding with or without UCB1244283; settings: Kd of 3H-UCB-J binding to SV2A
Chain of SV2A (Homo sapiens, UniProt Q7L0J3) (Q7L0J3 65-742 limits assumed): as the sequence (Q7L0J3 65-742 D670A limits assumed) above, with A606D counted along it

[18] = by slowing the rate of dissociation

Chain of SV2A-W300A (Q7L0J3 65-742 W300A limits assumed): as the sequence (Q7L0J3 65-742 D670A limits assumed) above, with W236A, A606D counted along it

Structure (SMILES): COCc1nn2c(CN3CC(CC(F)(F)Cl)CC3=O)c(C(F)(F)F)nc2s1 (single isomer, unassigned) [PSL]
- affinity for all SV2 members [1]: nanomolar affinity

Structure (SMILES): CCC[C@@H]1CC(=O)N([C@@H](CC)C(N)=O)C1 [BRV, (2S)-2-((4R)-2-oxo-4-propylpyrrolidin-1-yl)butanamide]
- higher affinity for SV2A compared to SV2B and SV2C [2]: at least 100 fold

Structure (SMILES): CC[C@@H](C(N)=O)N1CCCC1=O [LEV, 2S-(2-oxo-1-pyrrolidinyl)butanamide]
- LEV binding to mutant ([3]; W300A, with or without UCB1244283): unable to measure any significant LEV binding
- LEV binding to mutant ([4]; D670A, with or without UCB1244283): unable to measure any significant LEV binding
- higher affinity for SV2A compared to SV2B and SV2C [2]: at least 100 fold

Structure (SMILES): COc1ccccc1NC(=O)CC(C)Cc1cc(C)cc(C)c1 (centres unmarked) [UCB1244283, 4-(3,5-dimethylphenyl)-N-(2-methoxyphenyl)-3-methylbutanamide]
- change in LEV binding on addition of UCB1244283 [5]: do not show a significant change in LEV binding
- protection against seizures [6]: protection against both tonic and clonic seizures
- EC50 [7]: 1000 ± 800 nM
- reduction in Bmax of 3H-LEV binding compared to wild-type ([7]; G659C mutant, with UCB1244283): ~ 4 fold
- effect on maximum specific binding (Bmax) of 3H-LEV ([3]; UCB1244283 30 µM, 3H-LEV 3.3 µM, SV2A-W300A): does not enhance
- effect of UCB1244283 on BRV binding [8]: increases both the Bmax and binding affinity
- effect of UCB1244283 on LEV binding [8]: only increases the Bmax
- binding to the PSL-bound SV2A complex [9]: does not bind
- change in LEV binding on addition of UCB1244283 [10]: do not show a significant change in LEV binding
- change in LEV binding on addition of UCB1244283 [11]: do not show a significant change in LEV binding
- EC50 [12]: 700 ± 300 nM
- increase in specific counts of 3H-LEV binding ([12]; saturating 3H-LEV (~4 µM), with vs without UCB1244283 30 µM): ~ 2 fold
- increase in binding affinity for BRV on incubation of UCB1244283 with SV2A [13, 18]: 10 fold
- increase in binding affinity for LEV on incubation of UCB1244283 with SV2A [13, 18]: 2.5 fold
- increase in maximum binding capacity (Bmax) for BRV ([13]; with UCB1244283): 1.4 fold
- increase in maximum binding capacity (Bmax) for LEV ([13]; with UCB1244283): twofold
- effect on maximum specific binding (Bmax) of 3H-LEV ([4]; UCB1244283 30 µM, 3H-LEV 3.3 µM, SV2A-D670A): does not enhance
- change in LEV binding on addition of UCB1244283 [14]: do not show a significant change in LEV binding
- EC50 [15]: 70 ± 10 nM
- enhancement of EC50 for UCB1244283 compared to wild-type ([15]; F188A mutant): ~9 fold
- EC50 [16]: 200 ± 40 nM
- enhancement of EC50 for UCB1244283 compared to wild-type ([16]; F184A mutant): ~ 3 fold

Structure (SMILES): Cc1cnccc1CN1C[C@@H](c2cc(F)c(F)c(F)c2)CC1=O [UCB-J, (4R)-1-((3-Methyl-4-pyridinyl)methyl)-4-(3,4,5-trifluorophenyl)-2-pyrrolidinone]
- Kd ([17]; in the absence of UCB1244283): 5.3 ± 0.8 nM
- Kd ([17]; in the presence of saturating UCB1244283): 6 ± 1 nM
